Laboratory results from ChEMBL document CHEMBL1143745, “Utility of 6-amino-2-thiouracil as a precursor for the synthesis of bioactive pyrimidine derivatives” (2007).

Assays:
[1] = test system: HepG2; assay: Cytotoxicity against HEPG2 cells assessed as surviving fraction at 1 ug/ml after 48 hrs by ELISA; type: functional, Homo sapiens
Procedure, shortened: (§1)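 SRB assay in human liver carcinoma HEPG2 or lung carcinoma H460 cells. Cells are seeded at 10⁴ per well and allowed to attach for 24 h. Compound is added at 0, 1, 2.5, 5 and 10 µg/ml, in triplicate wells per dose, for 48 h continuous exposure at 37 °C in 5% CO₂. Cells are then fixed and stained with sulforhodamine B. Bound dye is recovered in Tris-EDTA and read on an ELISA reader. Surviving fraction is plotted against concentration. Cisplatin is the positive control.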

[2] = test system: HepG2; assay: Cytotoxicity against HEPG2 cells assessed as surviving fraction at 2.5 ug/ml after 48 hrs by ELISA; type: functional, Homo sapiens; procedure, shortened: as §1
[3] = test system: HepG2; assay: Cytotoxicity against HEPG2 cells assessed as surviving fraction at 5 ug/ml after 48 hrs by ELISA; type: functional, Homo sapiens; procedure, shortened: as §1
[4] = test system: HepG2; assay: Cytotoxicity against HEPG2 cells assessed as surviving fraction at 10 ug/ml after 48 hrs by ELISA; type: functional, Homo sapiens; procedure, shortened: as §1
[5] = test system: NCI-H460; assay: Cytotoxicity against human H460 cells assessed as surviving fraction at 1 ug/ml after 48 hrs by ELISA; type: functional; procedure, shortened: as §1
[6] = test system: NCI-H460; assay: Cytotoxicity against human H460 cells assessed as surviving fraction at 2.5 ug/ml after 48 hrs by ELISA; type: functional; procedure, shortened: as §1
[7] = test system: NCI-H460; assay: Cytotoxicity against human H460 cells assessed as surviving fraction at 5 ug/ml after 48 hrs by ELISA; type: functional; procedure, shortened: as §1
[8] = test system: NCI-H460; assay: Cytotoxicity against human H460 cells assessed as surviving fraction at 10 ug/ml after 48 hrs by ELISA; type: functional; procedure, shortened: as §1
[9] = test system: Bacillus subtilis; assay: Antimicrobial activity against Bacillus subtilis; type: functional
Procedure, shortened: (§2)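 Disk diffusion. A sterile filter-paper disk saturated with a measured quantity of sample is placed on agar heavily seeded with a spore suspension of the test organism. Bacteria are grown on nutrient agar and fungi on Dox's medium. The diameter of the clear inhibition zone around the disk is taken as the inhibitory measure. Ampicillin is the antibacterial reference and nystatin the antifungal reference.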

[10] = test system: Staphylococcus aureus; assay: Antimicrobial activity against Staphylococcus aureus; type: functional; procedure, shortened: as §2
[11] = test system: Enterococcus faecalis; assay: Antimicrobial activity against Streptococcus faecalis; type: functional; procedure, shortened: as §2
[12] = test system: Escherichia coli; assay: Antimicrobial activity against Escherichia coli; type: functional; procedure, shortened: as §2
[13] = test system: Neisseria gonorrhoeae; assay: Antimicrobial activity against Neisseria gonorrhoeae; type: functional; procedure, shortened: as §2
[14] = test system: Pseudomonas aeruginosa; assay: Antimicrobial activity against Pseudomonas aeruginosa; type: functional; procedure, shortened: as §2
[15] = test system: Candida albicans; assay: Antimicrobial activity against Candida albicans; type: functional; procedure, shortened: as §2
[16] = test system: Saccharomyces cerevisiae; assay: Antimicrobial activity against Saccharomyces cerevisiae; type: functional; procedure, shortened: as §2

Compound | Activity [1] | Activity [2] | Activity [3] | Activity [4] | Activity [5] | Activity [6] | Activity [7] | Activity [8] | inhibition zone (IZ) [9] | inhibition zone (IZ) [10] | inhibition zone (IZ) [11] | inhibition zone (IZ) [12] | inhibition zone (IZ) [13] | inhibition zone (IZ) [14] | inhibition zone (IZ) [15] | inhibition zone (IZ) [16]
CCOC(=O)c1cc(-c2ccc(OC)cc2)nc2[nH]c(=S)[nH]c(=O)c12 | 1.018 | 1 | 0.977 | 0.927 | 0.948 | 0.915 | 0.776 | 0.646 |  |  |  |  |  |  |  | 
N#Cc1cc(-c2ccccc2)nc2[nH]c(=S)[nH]c(=O)c12 |  |  |  |  |  |  |  |  | 11 mm | 11 mm | 12 mm | 12 mm | 12 mm | 11 mm | 12 mm | 12 mm
COc1ccc(-c2cc(C#N)c3c(=O)[nH]c(=S)[nH]c3n2)cc1 | 1.046 | 0.968 | 0.941 | 0.914 | 0.948 | 0.897 | 0.836 | 0.808 |  |  |  |  |  |  |  | 
COC(=O)c1c(-c2ccccc2)nc2[nH]c(=S)[nH]c(=O)c2c1C(=O)OC |  |  |  |  |  |  |  |  | 16 mm | 16 mm | 15 mm | 16 mm | 15 mm | 16 mm | 15 mm | 16 mm
NYSTATIN |  |  |  |  |  |  |  |  |  |  |  |  |  |  | 12 mm | 11 mm
O=C(c1ccc2ccccc2c1)c1cc(-c2ccccc2)nc2[nH]c(=S)[nH]c(=O)c12 |  |  |  |  |  |  |  |  | 10 mm | 11 mm | 11 mm | 10 mm | 12 mm | 11 mm | 10 mm | 12 mm
CCOC(=O)c1cc(-c2ccccc2)nc2[nH]c(=S)[nH]c(=O)c12 |  |  |  |  |  |  |  |  | 11 mm | 11 mm | 11 mm | 11 mm | 12 mm | 11 mm | 11 mm | 12 mm
COc1ccc(-c2cc(C(=O)c3ccco3)c3c(=O)[nH]c(=S)[nH]c3n2)cc1 |  |  |  |  |  |  |  |  | 11 mm | 11 mm | 11 mm | 11 mm | 12 mm | 11 mm | 11 mm | 12 mm
O=C(c1cccs1)c1cc(-c2ccccc2)nc2[nH]c(=S)[nH]c(=O)c12 | 1.05 | 1.005 | 0.905 | 0.85 | 0.943 | 0.869 | 0.808 | 0.641 | 13 mm | 12 mm | 12 mm | 13 mm | 13 mm | 12 mm | 13 mm | 12 mm
COC(=O)c1c(-c2ccc(OC)cc2)nc2[nH]c(=S)[nH]c(=O)c2c1C(=O)OC | 0.895 | 0.823 | 0.786 | 0.709 | 0.962 | 0.887 | 0.808 | 0.743 | 14 mm | 15 mm | 14 mm | 14 mm | 14 mm | 14 mm | 14 mm | 14 mm
COc1ccc(-c2cc(C(=O)c3cccs3)c3c(=O)[nH]c(=S)[nH]c3n2)cc1 |  |  |  |  |  |  |  |  | 11 mm | 11 mm | 12 mm | 12 mm | 14 mm | 11 mm | 12 mm | 12 mm
CC1(C)S[C@@H]2[C@H](NC(=O)[C@H](N)c3ccccc3)C(=O)N2[C@H]1C(=O)O [AMPICILLIN] |  |  |  |  |  |  |  |  | 18 mm | 20 mm | 30 mm | 11 mm | 13 mm | 19 mm |  | 
CCOC(=O)c1c(-c2ccccc2)nc2[nH]c(=S)[nH]c(=O)c2c1C(=O)OCC | 0.968 | 0.914 | 0.841 | 0.805 | 0.855 | 0.827 | 0.771 | 0.72 | 12 mm | 12 mm | 12 mm | 11 mm | 13 mm | 13 mm | 12 mm | 11 mm
